# In ChEMBL document CHEMBL4834471 (J Med Chem, 2021):
# Calls of active or inactive are those of the source. No cut-off for these calls is given here.
# How the values were obtained:
# Mus musculus [1] = assay: Antiinflammatory activity BALB/c mouse assessed as inhibition of carbachol-induced bronchial reactivity at 10 mg/kg, po administered on day 0 and 7 and measured upto 21 days; assay type: functional, organism-based; conditions: time day <=21
# [2] = Drug concentration in plasma of mouse at 10 mg/kg, po within 1 hr; assay type: ADME, organism-based
# [3] = Drug degradation in mouse at 10 mg/kg, po; assay type: ADME, organism-based; conditions: in vivo
# How it was run: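 Mice with acute peritonitis dosed orally at 10 mg/kg; plasma compound and metabolite concentrations measured 90 min after administration from extracted chromatograms; n = 8 mice.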
# [4] = Drug metabolism in human liver-on-chip assessed as compound oxidization at 12a' or 13' of omega-carboxylic acid incubated for 48 hrs by UPLC-MS/MS anlaysis; assay type: ADME, tissue-based
# How it was run: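 Liver-on-chip built from differentiated HepaRG cells (hepatocyte-like and biliary-like) with a HUVEC endothelial layer. Loaded with compound at 1 μM and incubated 48 h; compound and metabolites quantified from extracted chromatograms; n = 3 independent experiments.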
# [5] = Cytotoxicity against human PBMC assessed as reduction in metabolic activity at <=1 uM after 2 to 24 hrs by MTT assay; conditions: time 2-24 hrs
# How it was run: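 PBMC at 2 × 10^6/mL in monocyte medium treated 2 or 24 h at 37 °C, 5% CO2, with 0.1% DMSO vehicle. MTT added for 4 h in the dark, formazan solubilized in SDS/HCl, absorbance read at 570 nm.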
# [6] = biological target: T1, Prostaglandin E synthase (Homo sapiens) (UniProt O14684); assay: Inhibition of mPGES-1 activity in IL-1beta treated human A549 cells assessed as reduction in PGE2 formation at 10 uM using PGH2 as substrate preincubated for 15 mins followed by substrate addition and measured after 1 min; assay type: cell-based; conditions: time 16.0 min
# T1 sequence (whole entry): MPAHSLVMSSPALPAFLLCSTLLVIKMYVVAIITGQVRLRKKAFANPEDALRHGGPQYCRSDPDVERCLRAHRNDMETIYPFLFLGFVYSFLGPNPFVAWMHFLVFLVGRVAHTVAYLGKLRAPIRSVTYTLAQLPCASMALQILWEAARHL
# [7] = biological target: T2, Polyunsaturated fatty acid lipoxygenase ALOX12 (Homo sapiens) (UniProt P18054); assay: Inhibition of 12-LOX in human PMNL assessed as reduction in 12-LOX product formation at 10 uM treated with AA and A23187 by RP-HPLC method; assay type: tissue-based
# T2 sequence (whole entry): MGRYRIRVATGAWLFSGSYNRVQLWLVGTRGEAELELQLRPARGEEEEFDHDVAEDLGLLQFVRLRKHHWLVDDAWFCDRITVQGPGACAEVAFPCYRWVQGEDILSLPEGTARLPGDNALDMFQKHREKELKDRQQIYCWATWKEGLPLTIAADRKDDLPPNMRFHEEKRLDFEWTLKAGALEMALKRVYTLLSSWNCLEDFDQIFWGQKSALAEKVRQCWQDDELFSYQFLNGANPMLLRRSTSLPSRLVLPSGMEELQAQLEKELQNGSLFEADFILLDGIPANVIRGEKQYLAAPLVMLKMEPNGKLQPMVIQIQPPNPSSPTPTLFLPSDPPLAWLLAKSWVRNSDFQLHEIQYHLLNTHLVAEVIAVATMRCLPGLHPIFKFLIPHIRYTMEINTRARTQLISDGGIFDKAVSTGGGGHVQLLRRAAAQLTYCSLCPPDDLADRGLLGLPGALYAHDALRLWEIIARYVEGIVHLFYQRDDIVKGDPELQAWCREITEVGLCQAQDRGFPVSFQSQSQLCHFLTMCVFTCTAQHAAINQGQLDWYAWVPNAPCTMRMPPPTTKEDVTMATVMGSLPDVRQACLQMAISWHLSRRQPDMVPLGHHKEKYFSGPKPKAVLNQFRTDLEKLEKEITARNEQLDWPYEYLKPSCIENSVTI
# [8] = biological target: T3, Prostaglandin G/H synthase 1 (Ovis aries) (UniProt P05979); assay: Inhibition of ovine COX-1 assessed as reduction in 12-HHT formation at 10 uM using arachidonic acid as substrate preincubated for 6 mins followed by substrate addition by RPL-HPLC method
# T3 sequence (whole entry): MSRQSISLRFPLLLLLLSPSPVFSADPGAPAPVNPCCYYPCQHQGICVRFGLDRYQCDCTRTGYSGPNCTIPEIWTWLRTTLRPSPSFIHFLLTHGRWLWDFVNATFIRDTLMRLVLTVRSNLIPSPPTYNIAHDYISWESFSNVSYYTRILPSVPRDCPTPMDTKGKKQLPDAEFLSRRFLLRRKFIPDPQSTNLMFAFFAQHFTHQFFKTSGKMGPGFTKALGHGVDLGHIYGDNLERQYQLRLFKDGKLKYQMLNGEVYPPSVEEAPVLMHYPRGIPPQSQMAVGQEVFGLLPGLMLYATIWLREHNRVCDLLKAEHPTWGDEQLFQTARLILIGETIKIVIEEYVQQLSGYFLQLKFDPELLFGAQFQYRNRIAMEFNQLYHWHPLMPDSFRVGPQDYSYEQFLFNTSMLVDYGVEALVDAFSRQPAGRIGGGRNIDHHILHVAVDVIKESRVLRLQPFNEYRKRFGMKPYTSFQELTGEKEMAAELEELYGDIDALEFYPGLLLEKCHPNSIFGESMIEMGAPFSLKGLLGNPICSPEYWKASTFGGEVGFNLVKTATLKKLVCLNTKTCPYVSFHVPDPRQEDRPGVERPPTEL
# Keratinocyte = assay: Antiinflammatory activity in cytokine cocktail-induced reconstructed human epidermis model assessed as effect on TSLP expression at 5 to 25 uM after 4 days by ELISA; assay type: functional, cell-based; conditions: dose 5-25 µM, time 4.0 day
# Mus musculus [9] = assay: Antiinflammatory activity in zymosan-induced CD-1 mouse peritonitis model assessed as reduction in vascular permeability at 10 mg/kg, ip preincubated with compound for 30 mins followed by zymosan addition and measured after 30 mins; assay type: functional, organism-based; conditions: time 60.0 min
# How it was run: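 Zymosan peritonitis with compound 10 mg/kg i.p. Vascular permeability assessed at 30 min after zymosan. Exudate LTB4 (ELISA) and peritoneal immune cell infiltration assessed at 4 h. Two-tailed unpaired t-test of log data.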
# [10] = Drug concentration in peritoneal exudate of CD-1 mouse at 30 mg/kg, po after 30 mins; assay type: ADME, organism-based, Peritoneal fluid; conditions: read-out: Ct
# How it was run: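 Oral dosing at 30 mg/kg in zymosan peritonitis; mice killed 30 min after zymosan injection. Compound concentrations measured in plasma and in peritoneal exudate.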
# Mus musculus [11] = assay: Antiinflammatory activity in zymosan-induced CD-1 mouse peritonitis model assessed as reduction in LOX derived metabolites at 10 mg/kg, po preincubated with compound for 60 mins followed by zymosan addition and measured after 30 mins; assay type: functional, organism-based; conditions: time 90.0 min
# How it was run: (§1)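 Oral dosing at 10 mg/kg in zymosan peritonitis; mice killed 30 min after zymosan. Peritoneal exudate lipid mediators and fatty acids profiled by UPLC-MS/MS, with LTC4 measured by ELISA; results expressed as fold change versus vehicle.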
# Mus musculus [12] = assay: Antiinflammatory activity in zymosan-induced CD-1 mouse peritonitis model assessed as increase in RvE3 levels at 10 mg/kg, po preincubated with compound for 60 mins followed by zymosan addition and measured after 30 mins by UPLC-MS/MS analysis; assay type: functional, organism-based; conditions: time 90.0 min; how it was run: as §1
structure (smiles),measurement,setting,value
C/C(=C\CC/C(C)=C/CC[C@]1(C)CCc2c(C)c(O)c(C)c(C)c2O1)CCC=C(CO)CO,Activity,Mus musculus [1],Active
same,concentration at 1 h,[2],30 nM
same,Stabilty,[3],Stable
same,Drug metabolism,[4],Metabolite_Detected
same,Activity,[5],Non-Toxic
same,inhibition,[6],Active
same,inhibition,[7],inactive
same,inhibition,[8],inactive
same,Activity,Keratinocyte,inactive
same,Activity,Mus musculus [9],Active
same,concentration at 0.5 h,[10],0.5 nM
same,Activity,Mus musculus [11],Active
same,Activity,Mus musculus [12],Active
